Results from ChEMBL document CHEMBL3868590, “Quambalarine B, a Secondary Metabolite from Quambalaria cyanescens with Potential Anticancer Properties” (J Nat Prod, 2016).
Active and inactive are the calls of the source. No cut-off for these calls is given here.

Legend:
REH [1] = assay: Cytostatic activity against eFluor670-labelled human REH cells assessed as live cells at 2 umol/L measured on day 2 by Hoechst-33258 staining-based FACS analysis (reference value: 90.8%); assay type: functional
NALM-6 [2] = assay: Inhibition of P70S6K in human NALM6 cells assessed as decrease in C-MYC expression at 2 to 20 umol/L by immunoblot analysis; assay type: cell-based; conditions: TDE = time-dependent effect
In short: (§1)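 Cells prepared as for RT-qPCR (7.5 × 10^5 cells/mL). Treated either with the line-specific EC50 concentration over a time course, or 24 h with graded concentrations up to that EC50. Cells washed with phosphatase inhibitors and lysed in RIPA; 40 μg protein per lane on SDS-PAGE, then nitrocellulose. Immunoblotted for C-MYC, P70S6K, p-P70S6K (Ser424) and actin.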

REH [3] = assay: Cytostatic activity against eFluor670-labelled human REH cells assessed as live cells at 2 umol/L measured on day 4 by Hoechst-33258 staining-based FACS analysis (reference value: 88%); assay type: functional
NALM-6 [4] = assay: Cytostatic activity against human NALM6 cells assessed as population doubling level at 2 umol/L after 6 days using Burker counting chamber (reference value: 3.44); assay type: functional
In short: (§2)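 Cells were seeded at 2.5 × 10^5 cells/mL in DMSO-containing medium, with or without 2 μmol/L compound. Cells were counted daily in a Bürker chamber. PDL was calculated as log(Nf/N0)/log 2 over 6 days. Values are mean ± SD of three experiments, compared with DMSO controls.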

NALM-6 [5] = assay: Cytostatic activity against eFluor670-labelled human NALM6 cells assessed as live cells at 2 umol/L measured on day 3 by Hoechst-33258 staining-based FACS analysis (reference value: 98.6%); assay type: functional
REH [6] = assay: Cytostatic activity against human REH cells at 2 umol/L measured after 2 to 3 days using Burker counting chamber; assay type: functional, cell-based; in short: as §2
Jurkat [7] = assay: Inhibition of P70S6K in human Jurkat cells assessed as decrease in C-MYC expression measured after 24 hrs by immunoblot analysis; assay type: cell-based; in short: as §1
Jurkat [8] = assay: Cytostatic activity against eFluor670-labelled human Jurkat cells assessed as live cells at 2 umol/L measured on day 3 by Hoechst-33258 staining-based FACS analysis (reference value: 98.3%); assay type: functional
NALM-6 [9] = assay: Decrease in C-MYC mRNA level in human NALM6 cells at EC50 measured after 24 hrs by RT-qPCR analysis; assay type: functional, cell-based
NALM-6 [10] = assay: Cytostatic activity against eFluor670-labelled human NALM6 cells assessed as live cells at 2 umol/L measured on day 1 by Hoechst-33258 staining-based FACS analysis (reference value: 95.5%); assay type: functional
[11] = Cytotoxicity against B lymphocytes in human PBMC population assessed as reduction in viable cells measured after 24 hrs by Hoechst-33258 staining-based FACS analysis; assay type: toxicity, cell-based, B-cell
In short: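 PBMC were isolated from blood on a Ficoll-Paque gradient and seeded at 1 × 10^5 cells/well in 400 μL RPMI1640. Cells were exposed to a range of compound concentrations for 24 h. Viable CD3+, CD14+ and CD20+ populations were measured as Hoechst 33258-negative singlets by flow cytometry. EC50 was obtained by five-parameter nonlinear regression.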

Jurkat [12] = assay: Inhibition of P70S6K in human Jurkat cells assessed as decrease in c-MYC expression at EC50 up to 24 hrs by immunoblot analysis; assay type: cell-based; in short: as §1
Jurkat [13] = assay: Inhibition of P70S6K in human Jurkat cells assessed as decrease in phosphorylated P70S6K expression at EC50 by immunoblot analysis; assay type: cell-based; conditions: TDE = time-dependent effect; in short: as §1
Jurkat [14] = assay: Decrease in C-MYC mRNA level in human Jurkat cells at EC50 measured after 24 hrs by RT-qPCR analysis; assay type: functional, cell-based
Jurkat [15] = assay: Cytostatic activity against eFluor670-labelled human Jurkat cells assessed as live cells at 2 umol/L measured on day 5 by Hoechst-33258 staining-based FACS analysis (reference value: 97%); assay type: functional
REH [16] = assay: Decrease in C-MYC mRNA level in human REH cells at EC50 measured after 24 hrs by RT-qPCR analysis; assay type: functional, cell-based
[17] = Cytotoxicity against human Jurkat cells assessed as reduction in viable cells measured after 24 hrs by Hoechst-33258 staining-based FACS analysis; assay type: functional, cell-based
In short: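 Leukemic lines kept in RPMI1640 with 10% FBS, penicillin/streptomycin, 37 °C, 5% CO2. Seeded at 2 × 10^5 cells/mL and exposed 24 h to a range of compound concentrations (DMSO stock); medium and DMSO negative controls. Live fraction taken from Hoechst 33258-negative singlets by flow cytometry. EC50 from five-parameter nonlinear regression.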

REH [18] = assay: Inhibition of P70S6K in human REH cells assessed as decrease in C-MYC expression measured after 24 hrs by immunoblot analysis; assay type: cell-based; in short: as §1
REH [19] = assay: Cytostatic activity against eFluor670-labelled human REH cells assessed as live cells at 2 umol/L measured on day 3 by Hoechst-33258 staining-based FACS analysis (reference value: 90.2%); assay type: functional
[20] = molecular target: Myc proto-oncogene protein (Homo sapiens) (UniProt P01106); assay: Inhibition of C-MYC in human Jurkat cells assessed as decrease in PKM2 level at EC50 measured after 24 hrs by RT-qPCR analysis; assay type: cell-based
[21] = Downregulation of P70S6K protein expression in human NALM6 cells at EC50 measured after 24 hrs by immunoblot analysis; assay type: functional, cell-based; conditions: NALM-6; in short: as §1
REH [22] = assay: Cytostatic activity against human REH cells assessed as population doubling level at 2 umol/L after 6 days by Burker counting chamber (reference value: 3.55); assay type: functional; in short: as §2
REH [23] = assay: Cytostatic activity against eFluor670-labelled human REH cells assessed as live cells at 2 umol/L measured immediately after compound addition by Hoechst-33258 staining-based FACS analysis (reference value: 44.1%); assay type: functional
[24] = molecular target: Myc proto-oncogene protein (Homo sapiens) (UniProt P01106); assay: Inhibition of C-MYC in human Jurkat cells assessed as decrease in GLS level at EC50 measured after 24 hrs by RT-qPCR analysis; assay type: cell-based
NALM-6 [25] = assay: Cytostatic activity against eFluor670-labelled human NALM6 cells assessed as live cells at 2 umol/L measured on day 4 by Hoechst-33258 staining-based FACS analysis (reference value: 98.6%); assay type: functional
[26] = Cytotoxicity against PHA/LPS-stimulated CD3-positive T-lymphocytes in eFluor-670-labeled human PBMC assessed as divided cells at 2 umol/L administered post 18 hrs of PHA/LPS-stimulation measured after 72 hrs by Hoechst-33258 staining-based FACS analysis (reference value: 24.2%); assay type: toxicity; conditions: t-cell, 2 µM
In short: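 PBMC were labelled with 1 μmol/L CPD, stimulated with PHA (5 μg/mL) plus LPS (1 μg/mL), and seeded at 3 × 10^5 cells/well in 300 μL. Compound was added after 18 h and left for 72 h. Cells were stained with anti-CD3. Unstimulated cells set the CPD+ gate. Proliferation index, division index and % divided were calculated for CPD+CD3+ Hoechst-negative cells.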

REH [27] = assay: Cytostatic activity against eFluor670-labelled human REH cells assessed as live cells at 2 umol/L measured on day 1 by Hoechst-33258 staining-based FACS analysis (reference value: 89.8%); assay type: functional
[28] = molecular target: Myc proto-oncogene protein (Homo sapiens) (UniProt P01106); assay: Inhibition of C-MYC in human NALM6 cells assessed as decrease in PKM2 level at EC50 measured after 24 hrs by RT-qPCR analysis; assay type: cell-based; conditions: NALM-6

Sequence of Myc proto-oncogene protein (Homo sapiens) (P01106 whole entry): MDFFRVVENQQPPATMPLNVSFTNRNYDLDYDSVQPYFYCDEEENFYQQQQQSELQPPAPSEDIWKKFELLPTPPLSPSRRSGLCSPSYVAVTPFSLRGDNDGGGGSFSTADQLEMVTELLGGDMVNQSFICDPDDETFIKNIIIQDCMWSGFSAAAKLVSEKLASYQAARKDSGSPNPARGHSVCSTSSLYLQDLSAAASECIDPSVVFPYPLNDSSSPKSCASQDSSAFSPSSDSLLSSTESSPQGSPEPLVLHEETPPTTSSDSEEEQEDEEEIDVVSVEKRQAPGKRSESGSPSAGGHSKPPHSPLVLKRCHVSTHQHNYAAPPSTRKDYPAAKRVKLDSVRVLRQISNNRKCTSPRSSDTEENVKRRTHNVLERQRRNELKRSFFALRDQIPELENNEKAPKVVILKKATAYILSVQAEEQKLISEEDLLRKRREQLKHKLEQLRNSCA

In the case of `CCCCCC(=O)C1=C(O)C(=O)c2c(O)c(O)cc(O)c2C1=O`, the Activity (REH [1]) is reported as 40.2%, the inhibition (NALM-6 [2]) is reported as “Tde” and the Activity (REH [3]) is reported as 6.9%. For the same compound, the Activity (NALM-6 [4]) was 1.75, the Activity (NALM-6 [5]) was 98.1% and the Activity (REH [6]) was “Active”. For the same compound, the inhibition (Jurkat [7]) was “Dose-dependent effect”, the Activity (Jurkat [8]) was 69.2% and the Activity (NALM-6 [9]) was “Active”. For the same compound, the Activity (NALM-6 [10]) was 95.2%, the EC50 at 24 h [11] was > 50 µM and the inhibition (Jurkat [12]) was “Active”. For the same compound, the inhibition (Jurkat [13]) was “Tde”, the Activity (Jurkat [14]) was “Active” and the Activity (Jurkat [15]) was 25.5%. The Activity (REH [16]) was “Active”, the EC50 [17] was 7.41 µM and the inhibition (REH [18]) was “Dose-dependent effect”. The Activity (REH [19]) was 15.8%, the inhibition [20] was “Active” and the Activity [21] was “Active”. The Activity (REH [22]) was 1.32, the Activity (REH [23]) was 44.1% and the inhibition [24] was “Active”. The Activity (NALM-6 [25]) was 96.7%, the Activity [26] was 15.9% and the Activity (REH [27]) was 74.9%. For the same compound, the inhibition [28] was “Active”.
